# The list is a sample of the results.
# Apaf1 activ: human Apaf-1 activation; O14727; Apaf-1 apoptosome caspase-3 activation, DEVD-Rh110 fluorescence; active compounds read low; activity change, negative = activation, % at 20 µM; 330,000 tested, 0.31% active; AID 489031;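 active means activity change at or below -40% at 20 µM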
# Target sequence (O14727 whole entry, looked up): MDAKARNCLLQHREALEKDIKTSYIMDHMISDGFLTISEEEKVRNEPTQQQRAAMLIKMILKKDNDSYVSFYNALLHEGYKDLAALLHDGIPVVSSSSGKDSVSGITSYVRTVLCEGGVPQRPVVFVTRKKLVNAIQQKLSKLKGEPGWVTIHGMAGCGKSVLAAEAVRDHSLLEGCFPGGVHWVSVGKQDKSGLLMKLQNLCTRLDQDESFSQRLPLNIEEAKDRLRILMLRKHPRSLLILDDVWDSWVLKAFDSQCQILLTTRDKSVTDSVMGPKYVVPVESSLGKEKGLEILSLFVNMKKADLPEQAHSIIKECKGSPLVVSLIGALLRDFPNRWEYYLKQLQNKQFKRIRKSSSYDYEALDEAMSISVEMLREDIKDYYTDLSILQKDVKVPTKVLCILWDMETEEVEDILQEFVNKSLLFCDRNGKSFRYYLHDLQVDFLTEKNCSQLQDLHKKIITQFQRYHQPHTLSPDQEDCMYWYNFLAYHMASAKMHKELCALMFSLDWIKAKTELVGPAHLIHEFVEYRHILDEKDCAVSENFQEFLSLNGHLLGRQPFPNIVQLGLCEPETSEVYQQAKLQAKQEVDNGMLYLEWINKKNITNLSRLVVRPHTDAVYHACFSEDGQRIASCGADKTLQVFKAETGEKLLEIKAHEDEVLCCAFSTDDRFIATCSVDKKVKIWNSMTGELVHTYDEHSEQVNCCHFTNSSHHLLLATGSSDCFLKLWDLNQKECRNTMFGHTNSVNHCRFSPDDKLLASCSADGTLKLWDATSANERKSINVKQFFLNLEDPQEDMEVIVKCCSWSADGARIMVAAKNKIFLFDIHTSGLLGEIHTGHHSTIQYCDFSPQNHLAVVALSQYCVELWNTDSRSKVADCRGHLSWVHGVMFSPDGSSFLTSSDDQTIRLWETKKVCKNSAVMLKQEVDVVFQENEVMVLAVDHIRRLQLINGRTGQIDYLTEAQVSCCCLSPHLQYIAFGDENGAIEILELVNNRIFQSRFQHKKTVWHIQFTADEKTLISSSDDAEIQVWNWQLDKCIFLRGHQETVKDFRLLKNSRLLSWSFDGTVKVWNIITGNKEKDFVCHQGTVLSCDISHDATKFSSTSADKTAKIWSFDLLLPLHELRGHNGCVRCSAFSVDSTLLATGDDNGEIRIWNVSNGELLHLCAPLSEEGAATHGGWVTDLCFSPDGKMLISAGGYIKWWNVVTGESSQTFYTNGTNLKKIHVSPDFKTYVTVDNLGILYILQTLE
#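 Material: reconstituted apoptosome of Apaf-1, cytochrome c, caspase-9, procaspase-3; times: 30 min preincubation, 50 min reaction, room temperature; measured by: fluorescence, 540 nm emission, 480 nm excitation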
# Rh110 act interf: counter-screen for Apaf-1 activators: fluorescence interference; AID 504616; Rh110 fluorescence interference, quenched caspase reaction, Ex480/Em540; shares compounds with Apaf1 activ; 980 tested, under 10 active; fluorescence interference (activity change), % at 20 µM, hits read low;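 active means mean activity change at or below -40% when tested at 20 µM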
# Apaf-1 act conf: Apaf-1 (human) activation, single-dose confirmed; reconstituted apoptosome caspase-3 activity, DEVD-Rh110 fluorescence; active compounds read low; 980 tested, 5% active; shares compounds with Apaf1 activ; AID 504617; activity change, negative = activation, % at 20 µM;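 active means mean activity change at or below -40%, meaning activation of 40% or more, at 20 µM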
# The depositor's hits bear a star.
SMILES,Apaf1 activ,others
CCCCCc1ccc(OCCCC[n+]2cccc(C)c2)c(CCCCC)c1,61,
CCN(CC)c1ccc(NC(=O)c2cnn(CC)c2)cc1,-55*,Rh110 act interf=7;Apaf-1 act conf=11
CC(=O)NC1=C(NC2CCS(=O)(=O)C2)C(=O)c2ccccc2C1=O (stereo not drawn),41,
CC(C)(C)NC(=O)C[C@H]1C[C@H](C(=O)N2CCOCC2)[C@@]2(CCC3CCCC3)c3[nH]c4ccc(Cl)cc4c3CCN2C1=O,44,
CCCCCCCCCCCCCCCC[n+]1ccc(C(N)=O)cc1,73,
COc1ccc2nc3ccccc3nc2c1N,92,
COc1ccc(OC)c2sc(N(CCCN(C)C)C(=O)c3ccc(S(=O)(=O)N4CCc5ccccc5C4)cc3)nc12,55,
c1cc2c3c(cccc3c1)NC1(CCC3(CC1)Nc1cccc4cccc(c14)N3)N2,40,
Cn1c(=O)c2cc(NCc3ccccc3)nnc2n(C)c1=O,94,
Cn1cc([N+](=O)[O-])c(C(=O)NNC(=O)c2ccc([N+](=O)[O-])cc2Cl)n1,-161*,Rh110 act interf=1;Apaf-1 act conf=0
COc1cccc(/C=C2\SC(=S)N(CCCC(=O)N3CCCCC3)C2=O)c1,-137*,Rh110 act interf=11;Apaf-1 act conf=15
Cc1ccccc1NC(=O)CSc1nnc(NC(=O)c2ccco2)s1,-66*,Rh110 act interf=-4;Apaf-1 act conf=4
CC(C)c1ccc(/C=N/NC(=O)c2ccccc2Cl)cc1,-194*,Rh110 act interf=1;Apaf-1 act conf=18
COCCNC(=O)c1c(N)n(-c2ccccc2)c2nc3ccccc3nc12,81,
C/C=C(\C)C(=O)NCCN1C2=NC[C@@H](Cc3ccccc3)N2C[C@@H]1Cc1ccc(OC)cc1,40,
O=C(NNC(=O)C1CC1)c1ccccc1[N+](=O)[O-],-60*,Rh110 act interf=0;Apaf-1 act conf=9
CCCCCCCCCCn1c2c(c(=N)c3c1CCC3)CCC2,74,
O=C(NCc1ccco1)Nc1ccc2nsnc2c1,59,
CN(CC(=O)NCc1ccccc1)CC(=O)Nc1ccc(Cl)c(C(F)(F)F)c1,53,
Cc1ccc(CNc2ccc(O)cc2)cc1,94,
CC(=O)C(C(C)=O)C1(O)C(=O)c2ccccc2C1=O,86,
CCN(CC)CCNC(=O)c1ccc(NC(=O)c2cn(-c3ccc(F)cc3)nc2-c2cccc(OC)c2)cc1,45,
CC1=NN(c2ccc(Cl)cc2)C(=O)C1C(c1ccccc1O)c1c(C)[nH]n(-c2ccc(Cl)cc2)c1=O (stereo not drawn),97,
Nc1c(C(=O)NCc2ccccc2)c2nc3ccccc3nc2n1CCCN1CCOCC1,49,
CC(=O)c1ccc(NC(=O)c2ccc3nc(-c4ccco4)c(-c4ccco4)nc3c2)cc1,52,
SMILES,Apaf1 activ,others
Clc1ccccc1-c1nn2c(-c3ccncc3)nnc2s1,47,
O=[N+]([O-])c1cc2c(cc1C=Nc1ccccc1)OCO2,48,
Cc1[nH]n(-c2ccccc2)c(=O)c1C(c1ccc(C(=O)O)cc1)c1c(C)[nH]n(-c2ccccc2)c1=O,71,
COCCN(C(=O)COC(=O)/C=C/c1ccc(C(F)(F)F)cc1)c1c(N)n(Cc2ccccc2)c(=O)[nH]c1=O,44,
COc1cc2c(C#N)c(N3CCCC3)nc(N)c2c(N)n1,84,
CC(=O)Nc1ccc(NC(=O)CC2Nc3cccc4cccc(c34)NC2=O)cc1 (stereo not drawn),96,
COC(=O)c1ccccc1N/C=C1\CCc2c(c(C)nn2-c2ccccn2)C1=O,69,
Cc1ccc(-c2csc(NC(=O)C3=NN(C4CCS(=O)(=O)C4)C(=O)CC3)n2)cc1 (stereo not drawn),-58*,Rh110 act interf=8;Apaf-1 act conf=-21
Fc1ccc(C2=NOC(c3nnc(-c4ccccc4)o3)C2)cc1 (stereo not drawn),-461*,Rh110 act interf=11;Apaf-1 act conf=12
C#CCOCCOCCOCCNc1nc(N2CCN(C(=O)[C@H](CCCCN)n3cc([C@@H](N)CO)nn3)CC2)nc(N2CCN(C(=O)[C@H](Cc3cc4ccccc4[nH]3)n3cc([C@@H](N)Cc4ccc(O)cc4)nn3)CC2)n1,55,
COc1ccc(-c2cc(C)no2)cc1S(=O)(=O)N1CCOc2ccccc21,-425*,Rh110 act interf=9;Apaf-1 act conf=14
O=C(C[C@H]1C[C@H](C(=O)N2CCOCC2)[C@@]2(CCC3CCCC3)c3[nH]c4cc(-c5ccco5)ccc4c3CCN2C1=O)NCCCn1ccnc1,62,
O=C1C(SCCO)=C(SCCO)C(=O)c2ccccc21,97,
Cc1cccc(NC(=S)Nc2cccc3ccccc23)c1,93,
COc1ccc(N2CCN(C(=O)c3ccc(COc4ccc5c(C)cc(=O)oc5c4)cc3)CC2)cc1,58,
COCc1ccc(C(=O)N2CCCC(Nc3ccc(C(C)C)cc3)C2)o1 (stereo not drawn),-107*,Rh110 act interf=-3;Apaf-1 act conf=10
COc1ccc(CNCC(O)(c2ccc(Cl)cc2)c2ccc(Cl)cc2)cc1OC,42,
Cc1ccc(Cl)cc1NC1=C/C(=N\S(=O)(=O)c2cccs2)c2ccccc2C1=O,95,
CC(=O)N1CCN(C2=Nc3cccc4cccc2c34)CC1,80,

# Source: PubChem
